Screens deposited in PubChem by several laboratories.
Only some compounds are listed: those with a hit (about 1.6% of all), similar ones and a draw of the others.
Tb MetRS inh = blocks T. brucei methionyl-tRNA synthetase activity. purified T. brucei MetRS, ATP depletion, Kinase-Glo luminescence. inhibition, % at 11.9 µM. 360,000 tested, 0.4% active. AID 624268;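 active = inhibition above a per-plate cutoff of the control wells' mean inhibition plus 3 SD, cut at about 5.5% in these data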;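 also: 0% = DMSO wells median and 100% = median of wells with control inhibitor compound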
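Dosing: 11.9 µM compound single dose, 0.9% DMSO; Assay system: purified T. brucei MetRS enzyme; Measured by: Kinase-Glo luciferase luminescence reporting remaining unconsumed ATP; Schedule: 15 min plus 2 h at 25 °C.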
Arr AP2 block = blocks beta-arrestin peptide binding to AP2 adaptin; FITC-arrestin peptide / GST-AP2 beads, flow cytometry; AP2 beta2 appendage carries R879A mutation; inhibition, % at 10 µM; 340,000 tested, 0.31% active;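 active = inhibition above a set limit, near 3 SD of compounds lacking own fluorescence, cut at about 54% in these data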;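 also: plate controls were DMSO wells for no effect and 5 µM unlabelled arrestin peptide for full effect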
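Assay system: GST-AP2 R879A bound to glutathione beads, E. coli-expressed; Medium: PBS with 0.05% Tween 20 and 0.1% BSA; Also added: fluorescein-tagged arrestin peptide at 50 nM final; Timing: 12 min plus 1 h, RT; Measured by: flow cytometry, FL1 (488/535 nm); Evaluation: percent drop in bead-associated FITC signal.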
MT1-MMP act inh = inhibitors of human MT1-MMP activation | HT1080 RFP-PRO-GFP cells, GFP/RFP ratio fluorescence, overnight; percent of plate control window, DMSO zero | 360,000 tested, 0.061% active | GFP/RFP ratio change, % at 20 µM | P50281;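 active = GFP/RFP ratio change of at least 30% with cell ATP level not reduced by more than half and red fluorescence within 50% of control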
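Material: RFP-PRO-GFP reporter HT1080 cells. Dosing: single-point 20 µM compound, 1% DMSO. Controls: DMSO and RFP-L50D-GFP cell wells. Timing: cells overnight before dosing, compound overnight, 37 °C, 5% CO2. Measure: GFP/RFP fluorescence ratio.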
SKN-1 block = inhibitors of C. elegans SKN-1; C. elegans VP596 Pgst-4::GFP/RFP ratio, acrylamide-induced, 24 h; inhibition, % at 21.8 µM; 360,000 tested, 0.49% active;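 active = interference check ratio from 0.5 to 1.5 plus GFP to RFP signal ratio inhibition reaching or exceeding a fixed threshold, cut at about 30% in these data, passing the limit was not always enough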
Rin1-Abl PPI inh = inhibitors of human Rin1-Abl protein interaction; P00519+Q13671; TR-FRET Rin1/Abl binding, biochemical; inhibition, % at 7.35 µM; 360,000 tested, 0.4% active; AID 588664; in the data active = inhibition above about 5%, passing the limit was not always enough
Tb MetRS conf = confirmation of Trypanosoma brucei MetRS inhibitors | inhibition, % at 11.9 µM | shares compounds with Tb MetRS inh | T. brucei MetRS enzyme, luminescence (ATP depletion) | AID 624412 | 1,400 tested, 93% active; in the data active = inhibition above about 7%
Jurkat tox = Jurkat T cell cytotoxicity for MetRS hits. shares compounds with Tb MetRS inh. Jurkat cells viability, ATP luminescence. inhibition, % at 8.3 µM. 1,400 tested, 12% active. AID 624413; in the data active = inhibition above about 15%;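 also: 0% = vehicle and 100% = reference inhibitor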
Tb MetRS inh FP = inhibits T. brucei methionyl tRNA synthetase in orthogonal FP test. 1,400 tested, 44% active. shares compounds with Tb MetRS inh. purified T. brucei MetRS, fluorescence polarization. inhibition, % at 11.9 µM; in the data active = inhibition above about 17%;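 also: 0% = vehicle wells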
Numbers without * were called inactive; / = no result shown.

SMILES | Tb MetRS inh | Arr AP2 block | MT1-MMP act inh | SKN-1 block | Rin1-Abl PPI inh | Tb MetRS conf | Jurkat tox | Tb MetRS inh FP
O=C(Cn1nnc2ccccc2c1=O)NCCc1ccc(Cl)cc1Cl | 6.5* | -0.2 | -1.5 | -7.3 | -1.6 | 34.4* | 4.1 | 9.9
COc1cccc(NC(=O)Nc2nnc(Cc3ccc(OC)c(OC)c3)s2)c1 | -0.6 | 0.8 | 5.2 | 1.3 | -4.1 | / | / | /
CCOC(=O)C1(C(C)(C)CC)CC(CSc2nc3ccccc3[nH]2)OC1=O (stereo not given) | 5.7* | -1.7 | 8.2 | 9.0 | -2.1 | 15.5* | 7.5 | 8.0
O=C(C[C@H]1CC[C@@H](NC(=O)C2CC2)[C@@H](CO)O1)NCc1ccccc1Cl | 0.0 | / | -1.6 | 15.3 | / | / | / | /
CN(CC(=O)Nc1ccc(Cl)c(C(F)(F)F)c1)C(=O)/C=C/c1ccco1 | 29.5* | -2.3 | 14.5 | -8.7 | -1.3 | 37.8* | 0.6 | 21.0*
Cc1cccc(NS(=O)(=O)c2c(C)[nH]c(C)c2C(=O)N2CCCC2)c1 | 25.5* | 21.5 | 1.6 | -6.6 | -0.6 | 54.6* | -7.6 | 19.9*
O=C(O)CN1C(=O)/C(=C\c2cccc(OC(=O)c3ccco3)c2)SC1=S | -0.1 | -5.0 | -1.7 | 18.6 | -1.0 | / | / | /
O=C(NCc1nc2ccccc2[nH]1)C1=C[C@@H](C2CC2)C[C@@H](OCc2ccc(CO)cc2)O1 | 80.5* | 17.8 | 1.1 | 13.8 | 2.6 | 99.2* | -4.3 | 86.8*
OC(c1ccc(Cl)c(F)c1)c1ncc(-c2ccc(Cl)cc2)[nH]1 (stereo not given) | 5.8* | / | 4.0 | 10.0 | -2.7 | 41.4* | 7.8 | 16.6
NC(=NCc1ccccc1)NN=Cc1ccnc2ccccc12 | 7.1* | / | 3.8 | 0.1 | -11.6 | 10.4* | 11.9 | 7.4
CCc1ccc(C2CC3C(CN2S(=O)(=O)c2ccc(C)cc2)C(=O)CC(c2ccc(CC)cc2)N3S(=O)(=O)c2ccc(C)cc2)cc1 (stereo not given) | -0.4 | / | -0.6 | 51.5 | / | / | / | /
Cc1[nH]c2ccccc2c1C(=O)C(=O)N1CCN(c2ccccc2Cl)CC1 | 9.0* | 24.8 | 4.9 | -4.7 | 1.8 | 28.2* | -4.3 | 14.8
COc1ccc(N2CCN(C(=O)COC(=O)c3nc(Cl)ccc3Cl)CC2)cc1 | -0.3 | / | -3.1 | 1.2 | -7.0 | / | / | /
COC(=O)c1ccc2nc(-c3ccc(C#N)cc3)c(Cc3cccc(Cl)c3)n2c1 | -0.4 | / | -3.0 | 15.9 | / | / | / | /
O=C(C1CCN(S(=O)(=O)c2cc(Cl)ccc2Cl)CC1)N1CCCC1 | 0.2 | 5.6 | -1.3 | 8.0 | -0.8 | / | / | /
COc1ccc(OC)c(-n2c(SC)nnc2-c2c[nH]c3ccccc23)c1 | 9.7* | 2.1 | -1.0 | 2.7 | 0.1 | 24.7* | 2.1 | 11.3
O=C(Nc1ccccc1)C1=C[C@@H](C2CC2)C[C@@H](OCc2ccc(CO)cc2)O1 | -0.4 | 14.4 | -0.1 | 16.9 | 2.0 | / | / | /
COCCN(C(=O)/C=C/c1cccc([N+](=O)[O-])c1)c1c(N)n(Cc2ccccc2)c(=O)[nH]c1=O | -0.2 | 36.3 | -1.8 | 9.6 | -1.3 | / | / | /
O=c1[nH]nc(Cc2ccc(Cl)cc2Cl)c2ccccc12 | 8.2* | -11.6 | -4.2 | -1.6 | 0.6 | 39.1* | 5.3 | 20.5*
Cc1cc(NC(=O)c2ccc(Cl)cc2Cl)n(CCC#N)n1 | 6.4* | 13.9 | 4.9 | -13.4 | 0.0 | 13.4* | 5.2 | 12.3
C[C@H](CO)N1C[C@H](C)[C@@H](CN(C)Cc2ccccc2)Oc2c(NS(=O)(=O)c3ccccc3)cccc2C1=O | -0.3 | -3.2 | 4.4 | -2.6 | 1.4 | / | / | /
Cc1ccc(-c2nc3cccnc3o2)cc1NC(=O)COc1ccc(Cl)cc1C | -0.9 | 23.8 | -7.4 | -13.8 | -1.4 | / | / | /
COc1ccccc1N1CCN(C(=O)c2ccc3ncsc3c2)CC1 | -1.0 | 2.9 | -7.8 | -11.6 | 1.3 | / | / | /
Oc1ccc(Br)cc1CNc1cnc2ccccc2c1 | 10.8* | 8.3 | 0.9 | -3.3 | 3.3 | 15.4* | 40.2* | 0.5
N#CC1=C(N)Oc2cc(N)ccc2C1c1cc(Br)cs1 (stereo not given) | 43.4* | -3.9 | -86.2 | -7.8 | -2.7 | 3.0 | 56.2* | 11.1
SMILES | Tb MetRS inh | Arr AP2 block | MT1-MMP act inh | SKN-1 block | Rin1-Abl PPI inh | Tb MetRS conf | Jurkat tox | Tb MetRS inh FP
CNC(=O)OC1CC2CC1[C@H]1CCCCN1C2=O (stereo not given in full) | -0.2 | / | 1.3 | 0.1 | / | / | / | /
Cc1ccc2nc(SCC(=O)NC3CCS(=O)(=O)C3)[nH]c2c1 (stereo not given) | 9.7* | 29.9 | -1.8 | 13.9 | 5.3 | 36.8* | -9.3 | 13.9
O=C(COC(=O)CCCSc1nc2ccccc2[nH]1)Nc1ccc(Cl)cc1 | 12.7* | -2.8 | 2.2 | 4.0 | -0.6 | 21.2* | 0.6 | 12.9
S=C(NCc1cccnc1)Nc1cc(Cl)cc(Cl)c1 | 24.0* | 38.0 | 4.1 | 0.5 | 0.1 | 52.3* | 4.6 | 30.1*
S=C(Nc1ccccc1)Nc1nc2ccccc2n1CCOc1ccccc1 | 18.2* | -0.6 | 9.4 | 41.0* | -0.3 | 4.9 | -0.3 | 3.0
OC(c1ccc(Cl)c(Cl)c1)c1ncc(-c2ccc(Cl)cc2)[nH]1 (stereo not given) | 51.4* | / | 9.4 | 18.4 | 5.4 | 86.0* | -2.1 | 66.1*
Cc1ccc([C@@H]2C[C@H]3[C@@H](CN2S(=O)(=O)c2ccc(Cl)cc2)C(=O)C[C@@H](c2ccccc2)N3S(=O)(=O)c2ccc(C)cc2)cc1 | 0.7 | / | -2.0 | -1.0 | 0.0 | / | / | /
OC(COc1ccc2cc(Br)ccc2c1)Cn1ccnc1 (stereo not given) | 6.2* | 38.7 | 2.1 | -6.0 | -3.5 | 13.4* | 9.4 | 23.6*
COc1ccc(C2Nc3cccc4cccc(c34)N2)cc1Br | -0.3 | 12.7 | -2.9 | 21.2 | 1.1 | / | / | /
O=C(CSCC(=O)OCn1nnc2ccccc2c1=O)Nc1ccc(Cl)cc1 | 16.0* | -5.2 | 0.9 | 7.1 | -1.2 | 14.3* | 6.1 | 2.8
O=C(Nc1ccc(-c2nc3ncccc3o2)cc1)c1ccco1 | -1.2 | -4.5 | 0.6 | 3.0 | 2.2 | / | / | /
Nc1nc(Nc2ccccc2)nc2ccccc12 | 19.0* | -0.8 | 43.3 | -6.6 | -0.3 | 30.7* | 19.6* | 17.5*
Cc1cc(C)cc(C(O)c2ncc(-c3cccc(F)c3)[nH]2)c1 (stereo not given) | 0.2 | / | 0.5 | -7.9 | -4.2 | / | / | /
C[C@H](O)CNC(=O)c1[nH]cnc1C(=O)N[C@@H](C)c1ccccc1 | -0.1 | / | -3.3 | -12.7 | -0.2 | / | / | /
CN(CC(=O)Nc1ccc(Cl)c(C(F)(F)F)c1)C(=O)/C=C/c1cccs1 | 20.6* | 20.5 | 1.1 | -1.7 | 2.2 | 70.3* | 4.7 | 41.1*
Cc1ccc2[nH]c(CSc3ccccc3)cc(=O)c2c1 | 10.7* | -6.8 | -2.4 | 21.8 | 3.8 | 22.7* | 4.9 | -2.0
O=C(NC(c1ccc(F)cc1)c1ccc2ccccc2n1)C1CCN(Cc2cccc(C(F)(F)F)c2)CC1 (stereo not given) | 1.0 | / | 3.1 | 20.8 | 1.0 | / | / | /
